Compound activity: PubChem BioAssay, Sanford-Burnham Center for Chemical Genomics
This is a sample that favours compounds with a hit; in the whole collection about 1.5% have one here.
APJ antagonist: antagonists of human APJ apelin receptor; P35414; CHO-K1 APJ beta-arrestin complementation, luminescence; inhibition, % at 20 µM; 0.32% of 330,000 active;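 active = inhibition above about 40% at 20 µM, limit read from the data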;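 note: cells challenged with 10 nM apelin-13 agonist together with compound; plate controls were apelin-13 plus DMSO wells for no effect and DMSO wells lacking apelin-13 for full effect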
EBI2 block: blocks human EBI2 receptor beta-arrestin signaling; P32249; EBI2 beta-arrestin recruitment, luminescence, 7a,25-OHC stimulated; 0.81% of 360,000 active; inhibition, % at 5 µM; AID 651636; in the data active = inhibition above about 38%;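 note: enzyme fragment complementation signal reports receptor beta-arrestin coupling in cells; 0% = agonist plus DMSO wells and 100% = wells without agonist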
Target sequence (P32249 whole entry, looked up, the tested form may be a part): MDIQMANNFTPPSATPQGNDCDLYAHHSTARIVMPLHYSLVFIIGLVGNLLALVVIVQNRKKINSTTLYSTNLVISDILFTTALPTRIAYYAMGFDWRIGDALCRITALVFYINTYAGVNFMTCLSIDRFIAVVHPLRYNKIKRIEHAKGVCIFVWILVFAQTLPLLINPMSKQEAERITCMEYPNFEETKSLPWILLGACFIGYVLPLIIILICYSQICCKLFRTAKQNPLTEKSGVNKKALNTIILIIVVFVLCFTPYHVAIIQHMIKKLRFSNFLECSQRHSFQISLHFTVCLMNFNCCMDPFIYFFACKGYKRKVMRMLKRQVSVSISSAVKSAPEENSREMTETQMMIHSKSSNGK
iPSC survival up: hiPSC single-cell survival enhancement. 0.044% of 360,000 active. survival enhancement, % at 20 µM. AID 602274. ATPlite luminescence; 100% = ROCK inhibitor wells, 0% = DMSO; in the data active = survival enhancement above about 18%;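 note: cells exposed to compounds for 16 hours before the ATP read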
CCR6 antag: antagonists of human CCR6 receptor. P51684. CHO-K1 CCR6 PathHunter beta-arrestin, luminescence, CCL20-stimulated. inhibition, % at 20 µM. 0.49% of 340,000 active;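 active = compounds whose inhibition of the agonist-driven luminescence signal at 20 µM reaches about 50%, limit read from the data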;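 note: cells stimulated with CCL20 at 14 nM final; plate controls were DMSO with CCL20 for no effect and DMSO without agonist for full effect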
CXCR6 inh: inhibitors of human CXCR6 receptor. O00574. CHO-K1 PathHunter CXCR6 beta-arrestin, luminescence. inhibition, % at 20 µM. 0.36% of 360,000 active; in the data active = inhibition above about 34%, passing the limit was not always enough;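 note: antagonist mode with CXCL16 agonist at 10 nM final; 0% = 10 nM CXCL16 with DMSO and 100% = unstimulated wells without agonist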
APJ ag: agonists of human APJ apelin receptor. P35414. CHO-K1 APJ PathHunter beta-arrestin, luminescence; 0% DMSO wells, 100% apelin. activation, % at 20 µM. 0.11% of 330,000 active. AID 2520;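 active = activation more than six SD over the plate average, tested at 20 µM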;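 note: 0% = DMSO alone and 100% = apelin-13 at 10 nM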
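Test system: CHO-K1 APJ beta-arrestin complementation cell line | Compound: Single test compound dose, 20 µM final, 1% DMSO | Incubation: Compound 90 min 25 °C, reagent 1 h | Measured by: beta-gal luminescence | Read-out basis: APJ–arrestin association signal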
CXCR6 confirm: CXCR6 antagonism confirmation, single concentration. inhibition, % at 20 µM. shares compounds with CXCR6 inh. CHO-K1 CXCR6 PathHunter beta-arrestin, luminescence. 65% of 700 active. AID 602409;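 active = mean inhibition over four retests above 40%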;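 note: receptor stimulated with 10 nM CXCL16 agonist; beta-galactosidase fragment complementation upon beta-arrestin recruitment to receptor; plate controls were CXCL16 plus DMSO for no effect and DMSO without CXCL16 for full effect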
EBI2 conf: confirmation of human EBI2 receptor antagonists; shares compounds with EBI2 block; EBI2 beta-arrestin luminescence, 7a,25-OHC antagonism; inhibition, % at 5 µM; 29% of 2,400 active; AID 651997;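 active = inhibition of at least 50%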
EBI2 agonist: activates EBI2, counter-screen for EBI2 antagonists; shares compounds with EBI2 block; EBI2-expressing cells, agonist mode, luminescence, 60 min; 0% vehicle, 100% 7α,25-dihydroxycholesterol control; activation, % at 5 µM; 2,400 tested, under 10 active;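 active = activation of at least 50%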
bGal cs: beta-galactosidase inhibition counter-screen. shares compounds with EBI2 block. purified beta-galactosidase, luminescent Galacton Star, 15 min. inhibition, % at 5 µM. 1% of 2,400 active. AID 652176;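 active = replicate-average signal at least 3 plate SD below neutral wells, shown as high inhibition, flagging enzyme-inhibiting false positives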;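 note: 0% = DMSO wells with enzyme and 100% = wells lacking enzyme; higher means stronger loss of beta-gal luminescence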
The depositor's hits bear a star; x = no result given.

SMILES	APJ antagonist	EBI2 block	iPSC survival up	CCR6 antag	CXCR6 inh	APJ ag	CXCR6 confirm	others
Cc1c(C(=O)NCc2ccccc2C(F)(F)F)sc(=O)n1Cc1cccc(C(F)(F)F)c1	x	19	0	x	5	x	x
O=C(NC(=S)Nc1ccc([N+](=O)[O-])cc1)c1ccco1	x	9	6	x	42*	x	40
CC(=O)N1CCN(S(=O)(=O)c2cccc(C(=O)N3CCN(S(=O)(=O)c4c(C)c(C)cc(C)c4C)CC3)c2)CC1	x	9	0	x	4	x	x
Cc1nn2c(NCc3ccccn3)cc(C(C)C)nc2c1-c1ccccc1	7	-16	0	52*	49*	-4	9
CC(=O)Nc1ccc(S(=O)(=O)N2CCC(C(N)=O)(N3CCCCC3)CC2)cc1	-12	5	1	5	-5	1	x
CCOc1ccc(N(CC(=O)N/N=C/c2ccccn2)S(=O)(=O)c2ccc(Cl)cc2)cc1	-9	5	0	19	40*	-10	41*
O=C(Nc1ccccc1)c1ccc(Nc2c([N+](=O)[O-])cc([N+](=O)[O-])c3ccccc23)cc1	75*	49*	0	84*	56*	-10	67*	EBI2 conf=47;EBI2 agonist=-1;bGal cs=23
Cc1cc(C)nc(N/N=C/C2=C(O)CC(c3ccc(F)cc3)CC2=O)n1 (stereo not drawn)	23	57*	0	78*	60*	-13	26	EBI2 conf=67*;EBI2 agonist=-5;bGal cs=-5
CCC(C)c1ccc(O)c(NC(=S)NC(=O)c2cccs2)c1 (stereo not drawn)	x	23	-2	x	59*	x	64*
CN(C)CCCNC(=O)c1ccccn1	-3	-10	2	13	11	-2	x
O=C1C=CC(=O)N1CCNc1ncc(C(F)(F)F)cc1Cl	-12	11	-3	x	97*	-1	77*
Cc1cccc(N=Cc2cc(Br)cc(Cl)c2O)c1	-11	-12	0	28	54*	-1	38
COc1ccc(-c2c(C(=O)c3ccccc3)[nH]c(N)c2C(=O)c2ccc(Br)cc2)cc1OC	x	42*	-2	x	61*	x	65*	EBI2 conf=41;EBI2 agonist=-2;bGal cs=0
O=C(Nc1ccccc1)Nc1ncc(C(F)(F)F)cc1Cl	x	-6	4	x	2	x	x
CC1(C(=O)Nc2cccc3c2CCCC3)CCN1C(=O)CCC1CCCC1 (stereo not drawn)	x	1	-3	x	-8	x	x
CCCc1cc(NCc2ccccn2)n2c(nc3ccccc32)c1C#N	-20	-38	-1	2	59*	3	-1
CC(C)CN1C(=O)C(=Nc2cccnc2)c2ccccc21	33	9	-4	37	43*	-10	37
CCc1cccc2c(C(=O)C(F)(F)F)cn(CC(=O)NCC3CCCO3)c12 (stereo not drawn)	6	-10	3	13	46*	-5	2
COc1ccc(OCCNC(=O)c2ccc(C)cc2)cc1	-4	38	0	11	1	-1	x
O=C(Cc1ccccc1)N1CCC(c2nc3ccccc3[nH]2)CC1	-11	7	0	0	40*	-2	6
O=C(c1ccco1)N(Cc1cccc(Cl)c1)C1CCS(=O)(=O)C1 (stereo not drawn)	-8	-2	1	23	1	2	x
Cc1ccc(NC(=O)c2cnccn2)cc1S(=O)(=O)N1CCCCCC1	8	-8	5	14	5	-7	x
O=C(Cc1ccccc1[N+](=O)[O-])N1CCN(c2ccccc2F)CC1	-2	-1	1	-6	-7	-2	x
COC(=O)c1ccc(/C=C(\C#N)C(=O)NC(C)c2ccccc2)cc1 (stereo not drawn)	12	43	4	53*	40*	10	55*
CC(=O)Nc1nc2ccccc2n1CCOc1ccccc1Cl	29	2	-2	46	41*	-5	66*
SMILES	APJ antagonist	EBI2 block	iPSC survival up	CCR6 antag	CXCR6 inh	APJ ag	CXCR6 confirm	others
FC(F)(F)c1cccc(Oc2nc(-c3ccccc3)nnc2C(F)(F)F)c1	17	-5	-2	35	3	-4	x
CN(CC(=O)Nc1ccc(F)cc1)C(=O)COC(=O)c1nc(Cl)ccc1Cl	x	-4	-1	x	-4	x	x
COc1ccc(/C=C2\SC(=S)N(c3cccnc3)C2=O)cc1	-21	-6	0	9	-5	-2	x
CC(C)(C)OC(=O)NCc1ccc(CNC(=O)c2nc[nH]c2C(=O)NCc2ccc(CNC(=O)OC(C)(C)C)cc2)cc1	2	4	4	7	3	1	x
CCCn1c(N)c(N(CCOC)C(=O)c2cc(C)cc(C)c2)c(=O)[nH]c1=O	7	-6	0	-6	-5	-3	x
CCOC(=O)C1(Cc2ccc(Cl)cc2)CCN(Cc2ccon2)CC1	19	-12	1	4	70*	-1	5
COc1cccc(-n2nc(C#N)c(Cl)cc2=O)c1	49*	47*	-1	36	50*	-3	51*
COc1cc(/C=C2/CCCC(C(=O)C(F)(F)F)=C2O)ccc1O	5	-5	-1	22	5	-2	x
CCOc1ccc(CN2CCN(Cc3cn(CC)nc3C)CC2CCO)cc1 (stereo not drawn)	11	1	0	-10	47*	-3	2
CCOC(=O)Cc1c(C)nc2c(-c3cccc(Br)c3)c[nH]n2c1=O	19	5	0	19	36*	-2	12
O=C(O)c1ccc(NC2=C/C(=N/S(=O)(=O)c3cccs3)c3ccccc3C2=O)cc1	x	-28	-3	x	14	x	x
CCc1ccc(NC(=O)c2nc(S(=O)(=O)Cc3ccccc3)ncc2Cl)cc1	-9	39	0	x	82*	1	80*
